Values after ≈ are worked out from the molar mass of the structure shown.
Legend:
[1] = test system: Staphylococcus epidermidis; assay: Antibacterial activity against methicillin-susceptible Staphylococcus epidermidis ATCC 12228 assessed as reduction in microbial growth; assay type: functional
[2] = test system: Staphylococcus epidermidis; assay: Antibacterial activity against methicillin-resistant Staphylococcus epidermidis 16-5 assessed as reduction in microbial growth; assay type: functional
[3] = test system: Staphylococcus aureus; assay: Antibacterial activity against methicillin-susceptible Staphylococcus aureus ATCC 29213 assessed as reduction in microbial growth; assay type: functional
[4] = test system: Staphylococcus aureus; assay: Antibacterial activity against methicillin-resisitant Staphylococcus aureus 16-30 assessed as reduction in microbial growth; assay type: functional
[5] = test system: Escherichia coli; assay: Antibacterial activity against NDM-1 producing Escherichia coli […] assessed as reduction in microbial growth; assay type: functional
[6] = test system: Klebsiella pneumoniae; assay: Antibacterial activity against NDM-1 producing Klebsiella pneumoniae ATCC BAA-2146 assessed as reduction in microbial growth; assay type: functional
[7] = test system: Enterococcus faecalis; assay: Antibacterial activity against vancomycin-susceptible Enterococcus faecalis ATCC 29212 assessed as reduction in microbial growth; assay type: functional
[8] = test system: Acinetobacter baumannii; assay: Antibacterial activity against Acinetobacter baumannii ATCC 19606 assessed as reduction in microbial growth; assay type: functional; settings: ATCC 19606 = CIP 70.34 = JCM 6841
[9] = test system: Enterobacter cloacae; assay: Antibacterial activity against Enterobacter cloacae ATCC 43560 assessed as reduction in microbial growth; assay type: functional
[10] = test system: Klebsiella aerogenes; assay: Antibacterial activity against Enterobacter aerogenes ATCC 13048 assessed as reduction in microbial growth; assay type: functional
[11] = test system: Shigella; assay: Antibacterial activity against Shigella ATCC 12022 assessed as reduction in microbial growth; assay type: functional
[12] = test system: Enterococcus faecium; assay: Antibacterial activity against vancomycin-resistant Enterococcus faecium ATCC 700221 assessed as reduction in microbial growth
[13] = test system: Streptococcus pneumoniae; assay: Antibacterial activity against Erythromycin-susceptible Streptococcus pneumoniae ATCC 49619 assessed as reduction in microbial growth; assay type: functional
[14] = test system: Streptococcus pneumoniae; assay: Bactericidal activity against Erythromycin-susceptible Streptococcus pneumoniae ATCC 49619; assay type: functional
How it was run: (§1)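 Bacteria were exposed to 1- to 8-fold MIC of the sample, then transferred to fresh medium without antibacterial. After further incubation, colonies were counted. MBC was taken as the lowest concentration giving a >3 log10 reduction in colony number.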

[15] = test system: Streptococcus pneumoniae; assay: Ratio of MBC to MIC against Erythromycin-susceptible Streptococcus pneumoniae ATCC 49619; assay type: functional
[16] = test system: Streptococcus pneumoniae; assay: Antibacterial activity against penicillin-susceptible Streptococcus pneumoniae PU09 harboring mef gene assessed as reduction in microbial growth; assay type: functional
[17] = test system: Streptococcus pneumoniae; assay: Bactericidal activity against penicillin-susceptible Streptococcus pneumoniae PU09 harboring mef gene; assay type: functional
How it was run: (§2)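 Bacteria were exposed to 1- to 8-fold their MIC of test sample, then transferred to fresh culture medium without antibacterial compound and incubated for the required time. Colonies were then counted. MBC is the lowest concentration giving a reduction in colony number of >3 Log₁₀.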

[18] = test system: Streptococcus pneumoniae; assay: Ratio of MBC to MIC against penicillin-susceptible Streptococcus pneumoniae PU09; assay type: functional
[19] = test system: Streptococcus pneumoniae; assay: Antibacterial activity against MLSB-resistant Streptococcus pneumoniae 07P390 harboring ermB gene assessed as reduction in microbial growth; assay type: functional
[20] = test system: Streptococcus pneumoniae; assay: Bactericidal activity against MLSB-resistant Streptococcus pneumoniae 07P390 harboring ermB gene assessed as reduction in microbial growth; assay type: functional; how it was run: as §2
[21] = test system: Streptococcus pneumoniae; assay: Ratio of MBC to MIC against MLSB-resistant Streptococcus pneumoniae 07P390 harboring ermB; assay type: functional
[22] = test system: Staphylococcus aureus; assay: Antibacterial activity against MLSB/methicillin/ciprofloxacin-resistant Staphylococcus aureus PU32 harboring ermA gene assessed as reduction in microbial growth; assay type: functional
[23] = test system: Staphylococcus aureus; assay: Bactericidal activity against MLSB/methicillin/ciprofloxacin-resistant Staphylococcus aureus PU32 harboring ermA gene; assay type: functional; how it was run: as §2
[24] = test system: Staphylococcus aureus; assay: Ratio of MBC to MIC against MLSB/methicillin/ciprofloxacin-resistant Staphylococcus aureus PU32 harboring ermA gene; assay type: functional
[25] = test system: Staphylococcus aureus; assay: Antibacterial activity against MLSB/methicillin-resistant Staphylococcus aureus 15B196 assessed as reduction in microbial growth; assay type: functional
[26] = test system: Haemophilus influenzae; assay: Antibacterial activity against azithromycin-susceptible Haemophilus influenzae ATCC 49247 assessed as reduction in microbial growth; assay type: functional
[27] = test system: Haemophilus influenzae; assay: Bactericidal activity against azithromycin-susceptible Haemophilus influenzae ATCC 49247; assay type: functional; how it was run: as §1
[28] = test system: Haemophilus influenzae; assay: Ratio of MBC to MIC against azithromycin-susceptible Haemophilus influenzae ATCC 49247; assay type: functional
[29] = test system: Escherichia coli; assay: Antibacterial activity against ESBL negative Escherichia coli 16-7 assessed as reduction in microbial growth; assay type: functional
[30] = test system: Escherichia coli; assay: Antibacterial activity against ESBL positive Escherichia coli 16-1 assessed as reduction in microbial growth; assay type: functional
[31] = test system: Klebsiella pneumoniae; assay: Antibacterial activity against ESBL producing Klebsiella pneumoniae 16-14 assessed as reduction in microbial growth; assay type: functional
[32] = test system: Pseudomonas aeruginosa; assay: Antibacterial activity against Pseudomonas aeruginosa ATCC 27853 assessed as reduction in microbial growth; assay type: functional
[33] = test system: Staphylococcus aureus; assay: Bactericidal activity against MLSB/methicillin-resistant Staphylococcus aureus 15B196; assay type: functional; how it was run: as §2
[34] = test system: Staphylococcus aureus; assay: Antibacterial activity against MLSB/methicillin/ciprofloxacin-resistant Staphylococcus aureus PU32 harboring ermA gene assessed as reduction in microbial growth relative to ciprofloxacin; assay type: functional
[35] = test system: Staphylococcus aureus; assay: Antibacterial activity against MLSB/methicillin-resistant Staphylococcus aureus 15B196 assessed as reduction in microbial growth relative to ciprofloxacin; assay type: functional
[36] = test system: Haemophilus influenzae; assay: Antibacterial activity against azithromycin-susceptible Haemophilus influenzae ATCC 49247 assessed as reduction in microbial growth relative to ciprofloxacin; assay type: functional
[37] = test system: Escherichia coli; assay: Antibacterial activity against Escherichia coli BW25113 depletion of toIC efflux gene assessed as reduction in microbial growth; assay type: functional
[38] = test system: Escherichia coli; assay: Antibacterial activity against Escherichia coli JW5503-1 depletion of toIC efflux gene assessed as reduction in microbial growth; assay type: functional
[39] = test system: Escherichia coli; assay: Antibacterial activity against Escherichia coli JW5503-KanS depletion of toIC efflux gene assessed as reduction in microbial growth; assay type: functional

| Compound | MIC [1] | MIC [2] | MIC [3] | MIC [4] | MIC [5] | MIC [6] | MIC [7] | MIC [8] | MIC [9] | MIC [10] | MIC [11] | MIC [12] | MIC [13] | MBC [14] | Ratio [15] | MIC [16] | MBC [17] | Ratio [18] | MIC [19] | MBC [20] | other results |
| --- | --- | --- | --- | --- | --- | --- | --- | --- | --- | --- | --- | --- | --- | --- | --- | --- | --- | --- | --- | --- | --- |
| C[C@H]1COc2c(N3CCN(C)CC3)c(F)cc3c(=O)c(C(=O)O)cn1c23.C[C@H]1COc2c(N3CCN(C)CC3)c(F)cc3c(=O)c(C(=O)O)cn1c23.O [LEVOFLOXACIN] | 0.12 µg/mL | 8 µg/mL | 0.12 µg/mL | 32 µg/mL | 16 µg/mL | > 128 µg/mL | 0.5 µg/mL | 0.25 µg/mL | < 0.03 µg/mL | 0.06 µg/mL | < 0.03 µg/mL | 32 µg/mL |  |  |  |  |  |  |  |  |  |
| CC[C@H]1OC(=O)[C@H](C)[C@@H](OC(=O)Cc2ccccn2)[C@H](C)[C@@H](O[C@@H]2O[C@H](C)C[C@H](N(C)C)[C@H]2O)[C@](C)(OC(=O)CCNCCCNc2cc3c(=O)c(C(=O)O)cn(C4CC4)c3cc2Cl)C[C@@H](C)CN(C)[C@H](C)[C@@H](O)[C@]1(C)O | 4 µg/mL | > 64 µg/mL | 8 µg/mL | > 64 µg/mL | 64 µg/mL | > 64 µg/mL | 8 µg/mL | > 64 µg/mL | 64 µg/mL | 64 µg/mL | 16 µg/mL | > 64 µg/mL | 0.125 µg/mL | 0.125 µg/mL (≈ 0.114 µM) | 1 | 1 µg/mL | 1 µg/mL (≈ 0.909 µM) | 1 | 1 µg/mL | > 8 µg/mL | Ratio [21]: >8; MIC [22]: 8 µg/mL; MBC [23]: > 64 µg/mL; Ratio [24]: >8; MIC [25]: > 256 µg/mL; MIC [26]: 16 µg/mL; MBC [27]: 64 µg/mL (≈ 58.2 µM); Ratio [28]: 4; MIC [29]: 64 µg/mL; MIC [30]: 32 µg/mL; MIC [31]: 64 µg/mL; MIC [32]: > 64 µg/mL |
| CC[C@H]1OC(=O)[C@H](C)[C@@H](O[C@H]2C[C@@](C)(OC)[C@@H](O)[C@H](C)O2)[C@H](C)[C@@H](O[C@@H]2O[C@H](C)C[C@H](N(C)C)[C@H]2O)[C@](C)(O)C[C@@H](C)CN(C)[C@H](C)[C@@H](O)[C@]1(C)O [AZITHROMYCIN] |  |  |  |  |  |  |  |  |  |  |  |  | 0.062 µg/mL | 0.25 µg/mL (≈ 0.334 µM) | 4 | 8 µg/mL | 16 µg/mL (≈ 21.4 µM) | 2 | 256 µg/mL | > 257 µg/mL | MIC [22]: 32 µg/mL; MBC [23]: 32 µg/mL (≈ 42.7 µM); Ratio [24]: 1; MIC [25]: > 256 µg/mL; MBC [33]: > 256 µg/mL; MIC [26]: 2 µg/mL; MBC [27]: 8 µg/mL (≈ 10.7 µM); Ratio [28]: 4; fold change (FC) [34]: 0.22; fold change (FC) [35]: >226; fold change (FC) [36]: 22; MIC [37]: > 16 µg/mL; MIC [38]: 4 µg/mL; MIC [39]: 2 µg/mL |
